Measured values taken from ChEMBL document CHEMBL2203196, “Synthesis, antiproliferative and apoptotic activities of N-(6(4)-indazolyl)-benzenesulfonamide derivatives as potential anticancer agents” (Eur J Med Chem, 2012).
The source made the active and inactive calls. The calls are words filed in the database; no cut-off is given here.

Tests used:
P388 [1] = test: Cytotoxicity against mouse P388 cells after 72 hrs by MTT assay; assay type: functional, cell-based; conditions: P388, 72 h
Summary of the method: (§1)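 Cells plated at 900–1800/well for exponential growth, centrifuged 275 g 2 min, left 6–8 h, then exposed 72 h to at least 5 concentrations (1:10 serial dilutions) in duplicate; MTT read-out; IC₅₀ from single concentration–response curves; mean ± SD of 3–9 experiments.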

A2780 [2] = test: Cytotoxicity against human A2780 cells after 72 hrs by MTT assay; assay type: functional, cell-based; conditions: A2780, 72 h; summary of the method: as §1
A549 [3] = test: Cytotoxicity against human A549 cells after 72 hrs by MTT assay; assay type: functional, cell-based; conditions: A549, 72 h; summary of the method: as §1
A2780 [4] = test: Induction of apoptosis in human A2780 cells assessed as change in nuclear morphology at 0.97 to 957 uM after 3 days by DAPI staining-based fluorescence microscopy relative to control; assay type: functional
Summary of the method: (§2)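 Cells plated at 5000–10000/well, left 6–8 h, then treated at MTT-derived IC₅₀ or IC₉₀; washed in cold PBS, fixed in 70% ethanol at 4 °C, stained with DAPI just before microscopy; percent apoptotic segmented nuclei scored against untreated controls; mean ± SD of 4–6 data.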

A549 [5] = test: Induction of apoptosis in human A549 cells assessed as change in nuclear morphology at IC50 after 3 days by DAPI staining-based fluorescence microscopy relative to control; assay type: functional; summary of the method: as §2
A2780 [6] = test: Cell cycle arrest in human A2780 cells assessed as accumulation at G2/M phase at IC50 after 72 hrs by propidium iodide staining-based FACS flow cytometry (reference value: 23.1 +/- 2.5 %); assay type: functional
P388 [7] = test: Induction of apoptosis in mouse P388 cells assessed as change in nuclear morphology at IC50 after 3 days by DAPI staining-based fluorescence microscopy relative to control; assay type: functional; summary of the method: as §2
A2780 [8] = test: Cell cycle arrest in human A2780 cells assessed as cells with > 4n chromosomes at 6.8 to 102.3 uM after 72 hrs by propidium iodide staining-based FACS flow cytometry; assay type: functional
A2780 [9] = test: Cell cycle arrest in human A2780 cells assessed as accumulation at G0/G1 phase at IC50 after 72 hrs by propidium iodide staining-based FACS flow cytometry (reference value: 51 +/- 6.2 %); assay type: functional
A2780 [10] = test: Cell cycle arrest in human A2780 cells assessed as accumulation at S phase at 6.8 to 102.3 uM after 72 hrs by propidium iodide staining-based FACS flow cytometry (reference value: 25.9 +/- 4.7 %); assay type: functional
A2780 [11] = test: Cell cycle arrest in human A2780 cells assessed as accumulation at G2/M phase at 6.8 to 102.3 uM after 72 hrs by propidium iodide staining-based FACS flow cytometry (reference value: 23.1 +/- 2.5 %); assay type: functional
A2780 [12] = test: Cell cycle arrest in human A2780 cells assessed as accumulation at S phase at IC50 after 72 hrs by propidium iodide staining-based FACS flow cytometry (reference value: 25.9 +/- 4.7 %); assay type: functional
A2780 [13] = test: Upregulation of p53 expression in human A2780 cells at IC50 after 24 hrs by Western blot analysis; assay type: functional, cell-based
Summary of the method: (§3)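 A2780 cells treated at IC₅₀ and harvested at 24, 48, 72 h; lysed 30 min at 4 °C in 1% Triton X-100, 0.15 M NaCl, 10 mM Tris pH 7.4 with protease inhibitors; Bradford protein assay; 50 µg protein resolved on 12% SDS-PAGE, transferred to nitrocellulose, Ponceau S loading check, blocked overnight 2% BSA in TBST at 4 °C, probed for p53 or bax.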

A2780 [14] = test: Cell cycle arrest in human A2780 cells assessed as accumulation at G0/G1 phase at 6.8 to 102.3 uM after 72 hrs by propidium iodide staining-based FACS flow cytometry (reference value: 51 +/- 6.2 %); assay type: functional
A549 [15] = test: Induction of apoptosis in human A549 cells assessed as change in nuclear morphology at 0.97 to 957 uM after 3 days by DAPI staining-based fluorescence microscopy relative to control; assay type: functional; summary of the method: as §2
A2780 [16] = test: Induction of apoptosis in human A2780 cells assessed as change in nuclear morphology at IC50 after 3 days by DAPI staining-based fluorescence microscopy relative to control; assay type: functional; summary of the method: as §2
P388 [17] = test: Induction of apoptosis in mouse P388 cells assessed as change in nuclear morphology at 0.97 to 957 uM after 3 days by DAPI staining-based fluorescence microscopy relative to control; assay type: functional; summary of the method: as §2
A2780 [18] = test: Upregulation of Bax expression in human A2780 cells at IC50 after 48 hrs by Western blot analysis; assay type: functional, cell-based; summary of the method: as §3
A549 [19] = test: Induction of apoptosis in human A549 cells assessed as change in nuclear morphology at > 200 uM after 3 days by DAPI staining-based fluorescence microscopy relative to control; assay type: functional; summary of the method: as §2
A2780 [20] = test: Induction of apoptosis in human A2780 cells assessed as change in nuclear morphology at > 200 uM after 3 days by DAPI staining-based fluorescence microscopy relative to control; assay type: functional; summary of the method: as §2

Row | Compound | IC50 (P388 [1]) | IC50 (A2780 [2]) | IC50 (A549 [3]) | Activity (A2780 [4]) | Activity (A549 [5]) | Activity (A2780 [6]) | Activity (P388 [7]) | Activity (A2780 [8]) | Activity (A2780 [9]) | Activity (A2780 [10]) | Activity (A2780 [11]) | Activity (A2780 [12]) | Activity (A2780 [13]) | Activity (A2780 [14]) | Activity (A549 [15]) | Activity (A2780 [16]) | Activity (P388 [17]) | Activity (A2780 [18]) | Activity (A549 [19]) | Activity (A2780 [20])
1 | C=CCn1ncc2c(NS(=O)(=O)c3ccc(C)cc3)ccc(OCC)c21 | 51.8 µM | 61.6 µM | 100 µM | – | – | – | – | – | – | – | – | – | – | – | – | – | – | – | – | –
2 | Cc1ccc(S(=O)(=O)Nc2cccc3[nH]ncc23)cc1 | 85.5 µM | > 100 µM | > 100 µM | – | – | – | – | – | – | – | – | – | – | – | – | – | – | – | – | –
3 | CCOc1ccc(NS(=O)(=O)c2ccc(OC)cc2)c2c(Cl)n[nH]c12 | 0.58 µM | 1.23 µM | 5.83 µM | 36.8% | 34.8% | 26.9% | 47.3% | 11.3% | 62.7% | 8.4% | 69.6% | 10.4% | Active | 10.8% | 64.5% | 23.3% | 98% | Active | – | –
4 | C=CCn1cc2ccc(NS(=O)(=O)c3ccc(C)cc3)cc2n1 | 4.41 µM | 4.89 µM | 11.9 µM | – | 51.2% | 24.2% | 30% | 11.1% | 66% | 5.5% | 72.7% | 9.8% | Active | 10.8% | – | 19.3% | 68.7% | Active | 29.2% | 66.5%
5 | CCOc1ccc(NS(=O)(=O)c2ccc(C)cc2)c2[nH]ncc12 | 5.7 µM | 8 µM | 25.1 µM | – | 18.8% | 33.7% | 19% | 11.6% | 53.7% | 8.2% | 71.4% | 12.6% | Active | 8.9% | 24.9% | 12.5% | 56% | Active | – | 27%
6 | Cc1ccc(S(=O)(=O)Nc2ccc3c[nH]nc3c2)cc1 | 71.3 µM | 86.6 µM | > 100 µM | – | – | – | – | – | – | – | – | – | – | – | – | – | – | – | – | –
7 | Cc1ccc(S(=O)(=O)Nc2cccc3[nH]nc(Br)c23)cc1 | 53.9 µM | 70.9 µM | 82.4 µM | – | – | – | – | – | – | – | – | – | – | – | – | – | – | – | – | –
8 | CCOc1ccc(NS(=O)(=O)c2ccc(C)cc2)c2cn[nH]c12 | 43.5 µM | 55.1 µM | 58.5 µM | – | – | – | – | – | – | – | – | – | – | – | – | – | – | – | – | –
9 | Cc1ccc(S(=O)(=O)Nc2cccc3c2cnn3C)cc1 | 3.4 µM | 6.62 µM | 6.88 µM | – | 28% | 23.7% | 37.3% | 6.8% | 65% | 15% | 69.2% | 11.3% | Active | 9.1% | – | 7.3% | 91.3% | inactive | 41.2% | 24%
10 | C=CCn1cc2ccc(NS(=O)(=O)c3ccc(C)cc3)c(OCC)c2n1 | 68.9 µM | > 100 µM | > 100 µM | – | – | – | – | – | – | – | – | – | – | – | – | – | – | – | – | –
11 | Cc1ccc(S(=O)(=O)Nc2ccc3c(Br)nn(S(=O)(=O)c4ccc(C)cc4)c3c2)cc1 | 51.3 µM | 74.7 µM | 104 µM | – | – | – | – | – | – | – | – | – | – | – | – | – | – | – | – | –
12 | CCOc1ccc(NS(=O)(=O)c2ccc(C)cc2)c2cn(C)nc12 | 4.19 µM | 8.34 µM | 14.4 µM | – | 22.3% | 29.3% | 10.3% | 12% | 43.5% | 13.7% | 64.5% | 27.3% | – | 9.9% | – | 33.5% | 94.3% | – | 54.3% | 51.5%
13 | CCOc1ccc(NS(=O)(=O)c2ccc(C)cc2)c2c(Br)n[nH]c12 | 5.21 µM | 10.5 µM | 17.5 µM | 34.3% | 2.8% | 24.3% | 9.8% | 8.1% | 61.5% | 10.3% | 71.5% | 14.2% | Active | 10.2% | 32.3% | 12.8% | 87.5% | Active | – | –
14 | Cc1ccc(S(=O)(=O)Nc2ccc3c(Br)n[nH]c3c2)cc1 | 66.6 µM | 101 µM | > 100 µM | – | – | – | – | – | – | – | – | – | – | – | – | – | – | – | – | –
15 | COc1ccc(S(=O)(=O)Nc2cccc3[nH]nc(Cl)c23)cc1 | 0.5 µM | 0.86 µM | 1.83 µM | 46.6% | 34.3% | 25.9% | 11.5% | 12.8% | 56.1% | 7.8% | 70.1% | 18% | Active | 9.4% | 70.8% | 23.6% | 74% | Active | – | –
